TRPC4 potent: positive allosteric modulators of TRPC4, primary screen, cell-based, mouse TRPC4beta, HEK293 mu-opioid, Fluo-4 calcium; AID 2227, 2009; 310,000 tested, 0.42% active; Short transient receptor potential channel 4 (Mus musculus), Q9QUQ5; B-score at 10 µM; DAMGO EC20, Fluo-4 Ca2+ flux; hits give high values;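 active means B-score of calcium response area above 5 SD of library B-scores, with initial fluorescence ratio within 5 SD of library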
Target sequence (Q9QUQ5 whole entry, looked up): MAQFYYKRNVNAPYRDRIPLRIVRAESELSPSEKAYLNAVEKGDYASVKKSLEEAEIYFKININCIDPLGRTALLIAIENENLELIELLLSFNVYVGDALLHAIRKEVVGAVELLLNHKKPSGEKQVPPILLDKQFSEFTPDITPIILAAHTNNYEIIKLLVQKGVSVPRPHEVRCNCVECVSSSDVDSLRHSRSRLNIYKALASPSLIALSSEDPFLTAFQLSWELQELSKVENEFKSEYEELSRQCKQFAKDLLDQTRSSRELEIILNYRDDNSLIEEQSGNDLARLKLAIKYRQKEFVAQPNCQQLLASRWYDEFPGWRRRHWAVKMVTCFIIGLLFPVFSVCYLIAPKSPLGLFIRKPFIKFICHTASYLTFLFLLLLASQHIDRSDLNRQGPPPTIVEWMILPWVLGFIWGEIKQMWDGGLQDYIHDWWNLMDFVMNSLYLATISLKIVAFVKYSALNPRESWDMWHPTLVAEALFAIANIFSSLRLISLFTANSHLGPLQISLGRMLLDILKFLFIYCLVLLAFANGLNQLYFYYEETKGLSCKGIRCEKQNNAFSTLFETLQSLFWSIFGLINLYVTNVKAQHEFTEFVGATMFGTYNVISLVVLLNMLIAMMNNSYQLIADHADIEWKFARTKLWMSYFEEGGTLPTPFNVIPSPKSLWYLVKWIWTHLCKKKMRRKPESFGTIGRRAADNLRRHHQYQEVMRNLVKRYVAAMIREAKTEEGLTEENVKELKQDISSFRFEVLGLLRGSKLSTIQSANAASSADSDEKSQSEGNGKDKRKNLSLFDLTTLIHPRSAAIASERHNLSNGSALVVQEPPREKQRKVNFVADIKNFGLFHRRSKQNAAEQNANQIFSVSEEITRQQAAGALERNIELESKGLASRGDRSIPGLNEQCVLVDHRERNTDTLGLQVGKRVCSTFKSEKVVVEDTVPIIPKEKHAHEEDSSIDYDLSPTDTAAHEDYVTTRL
TRPC4 agonist: activators of mouse TRPC4 channel, primary screen, Fluo4 calcium, HEK293 TRPC4beta/mu-opioid cells | Short transient receptor potential channel 4 (Mus musculus), Q9QUQ5 | Fluo4 calcium fluorescence; hits give high values | B-score at 10 µM | 310,000 tested, 0.49% active;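 active means B-score above 5 SD of library B-scores, and initial fluorescence ratio not above library mean plus 5 SD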;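 further: positive B-score marks a calcium rise read as TRPC4 activation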
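Material: HEK293 stable line with TRPC4beta plus mu-opioid receptor; technique: Fluo4 calcium-sensitive dye fluorescence, kinetic, 1 Hz baseline; timing: Fluo4 dye loading 45 min at room temperature, 110 s recording; controls: assay buffer as low control, maximal DAMGO as high control; read-out: integrated baseline-normalised fluorescence ratio, converted to per-well B score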
TRPC6 inh: mouse TRPC6 channel inhibitors, primary screen, cell-based, HEK293, membrane potential dye | ACh-evoked depolarization; hits give low values | B-score at 10 µM | 310,000 tested, 1.1% active;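 active means B-score under library mean minus 3 SD, initial fluorescence not abnormally high, positive integrated signal ratio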;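 further: B-score derived from integrated fluorescence ratio over the kinetic read; more negative B-score means stronger inhibition of depolarization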
TRPC4 inh: inhibitors of mouse TRPC4 channel, primary screen, Fluo4 calcium, HEK293 TRPC4beta/mu-opioid cells | Short transient receptor potential channel 4 (Mus musculus), Q9QUQ5 | DAMGO-evoked Fluo4 calcium flux; hits give low values | B-score at 10 µM | 300,000 tested, 0.39% active | AID 2247, 2010;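 active means B-score over 3 SD under the library average, no early fluorescence shift, positive overall ratio signal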
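System: stable TRPC4beta/mu-opioid receptor HEK293 cells; Dosing: single-point compound dosing; Measured by: Fluo4 Ca2+ flux fluorescence; Read-out basis: per-well B score of integrated baseline-normalized Fluo4 ratio.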
TRPC6 act: mouse TRPC6 channel activators, primary screen, cell-based, HEK293, membrane potential dye; B-score at 10 µM; Short transient receptor potential channel 6 (Mus musculus), Q61143; 310,000 tested, 0.13% active; HEK293-TRPC6 membrane potential dye fluorescence; hits give high values; AID 2550, 2010;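 active means B-score of the integrated fluorescence ratio above library mean plus 3 SD, and starting fluorescence ratio within library mean plus 5 SD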;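 further: higher score means more depolarization so channel activation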
TRPC4 spec 2: second check of whether TRPC6 inhibitors also affect mouse TRPC4 | shares compounds with TRPC6 inh | inhibition, % at 10 µM | 920 tested, 42% active | HEK293 TRPC4/MOR, membrane potential dye fluorescence; channel activated by saturating DAMGO dose;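 active means compounds whose fluorescence signal differed from control wells by over 3 SD, either direction, in both duplicate plates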
TRPC4 spec: mouse TRPC4 modulation by TRPC6 hits, confirmation, selectivity assay for TRPC6 inhibitor project, cell-based, HEK293 TRPC4/mu-opioid, membrane potential dye | membrane potential fluorescence | activity change, negative = inhibition, % at 10 µM | shares compounds with TRPC6 inh | 920 tested, 61% active;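 active means rise or fall in signal beyond 3 SD of buffer-only wells in both replicate plates, either sign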;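 further: integrated kinetic ratio of fluorescence range over baseline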
HEK293 MPD ctr 2-1: nonspecific membrane potential effects, parental HEK293, confirmation, counter-screen for TRPC6 inhibitor project, cell-based, second counter screen | shares compounds with TRPC6 inh | parental HEK293 membrane potential dye fluorescence; maximal acetylcholine challenge after compound addition | signal change vs control, % at 10 µM | 920 tested, 31% active | AID 2779, 2010;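 active means membrane potential signal moving either way by over 3 SD of the maximum-effect control, in both duplicate plates, meaning non-specific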
HEK293 MPD ctr-1: membrane potential modulation in parental HEK293, confirmation, counter-screen for TRPC6 inhibitor project, cell-based; shares compounds with TRPC6 inh; parental HEK293 membrane potential dye fluorescence; membrane potential signal change, % at 10 µM; 920 tested, 60% active;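 active means membrane potential signal shifting up or down by more than 3 SD of buffer-only wells, on both duplicate plates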
HEK293 MPD ctr-2: parental HEK293 membrane potential modulation, confirmation, counter-screen for TRPC6 modulator project, cell-based | membrane potential signal change, % at 10 µM | 2,400 tested, 51% active | shares compounds with TRPC6 inh | membrane potential dye fluorescence;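 active means membrane potential signal moves up or down beyond 5 SD from buffer-only wells, on both duplicate plates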
HEK293 MPD ctr 2-2: second check of TRPC6 modulator effects in parental HEK293 cells; shares compounds with TRPC6 inh; membrane potential dye fluorescence; after compound, maximal acetylcholine stimulation; inhibition, % at 10 µM; 2,400 tested, 14% active; AID 488926;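 active means membrane potential signal drops by more than 5 SD from the mean control signal, in both duplicate plates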
TRPC4/MOR mod: TRPC4 modulation by TRPC6 hit compounds, confirmation, selectivity assay for TRPC6 modulator project, cell-based, HEK293 TRPC4/mu-opioid, membrane potential dye, mouse; 2,400 tested, 69% active; shares compounds with TRPC6 inh; membrane potential fluorescence; percent change from control (negative = decrease, positive = increase), % at 10 µM;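 active means membrane potential signal moved up or down beyond 5 SD of buffer control wells, in both duplicate plates, actives on both sides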
TRPC4 ctr inh 2: second selectivity test of TRPC6 modulators against mouse TRPC4 | 2,400 tested, 55% active | HEK293 TRPC4/mu-opioid, membrane potential dye fluorescence; stimulated with maximal-effect DAMGO | inhibition, % at 10 µM | shares compounds with TRPC6 inh | AID 488928;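 active means drop in membrane potential signal beyond 5 SD of the control wells in both duplicate plates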;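 further: TRPC4 counter screen for TRPC6 hits run under conditions tuned for TRPC6 not TRPC4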
TRPC6 block conf: mouse TRPC6 channel inhibitors, confirmation, HEK293 cells, membrane potential dye, duplicate; 3,300 tested, 43% active; inhibition, % at 10 µM; ACh-evoked depolarization; shares compounds with TRPC6 inh; AID 488960, 2010;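 active means fluorescence ratio falls more than 5 SD below the full-stimulation control mean, in both duplicate runs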;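 further: integrated fluorescence ratio of peak minus minimum over baseline after agonist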
TRPC6 act confirm: mouse TRPC6 channel activators, confirmation, HEK293 cells, membrane potential dye, duplicate. 2,800 tested, 11% active. shares compounds with TRPC6 inh. AID 488961, 2010. HEK293-TRPC6 membrane potential dye fluorescence, FDSS. activation, % at 10 µM;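 active means ratio signal rise beyond 5 SD above unstimulated control wells' mean, seen in both duplicate runs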
Each line names hits and unclear results; the compound was inactive in the other large screens (follow-up assays come after a bar, where shown); ! = not confirmed by another sample. In the library only some 2.3% were active in any assay of this set; here they are far more common.

CCn1c(N2CCN(S(=O)(=O)c3ccccc3)CC2)nc2ccccc21	none
Cc1ccc(O)c([C@H](CCN(C(C)C)C(C)C)c2ccccc2)c1	TRPC6 inh -6.17 | HEK293 MPD ctr-2 173.5% | HEK293 MPD ctr 2-2 96.0% | TRPC4/MOR mod 33.0% | TRPC4 ctr inh 2 41.0% | TRPC6 block conf 87.0%
CN(CCCC1CCCC1)C(=O)CC1C(=O)NCCN1Cc1ccc(F)cc1 (configuration not stated)	none
O=C(CCOc1ccccc1)Nc1ccccc1F	none
O=C(O)CC1(CC(=O)Nc2ccc3sccc3c2)CCCCC1	none
COC(=O)c1ccc(CN2[C@H](C(=O)OC)C[C@@]3(O)[C@@H](O)[C@@H](O)[C@@H](O)C[C@@H]23)cc1	none
Cc1nn(C(C)C(=O)N2CCN(c3ccccn3)CC2)c(=O)c2cc3occc3n12 (configuration not stated)	none
Cc1cc(NCCCN2CCOCC2)n2nc(C)c(-c3ccccc3)c2n1	TRPC6 inh -6.06 | HEK293 MPD ctr-2 -171.0% | HEK293 MPD ctr 2-2 inactive | TRPC4/MOR mod -31.0% | TRPC4 ctr inh 2 38.0% | TRPC6 block conf inactive | TRPC6 act confirm inactive
CCCn1nc([N+](=O)[O-])c(C(C#N)c2nc3ccccc3o2)c(Cl)c1=O (configuration not stated)	TRPC6 inh -7.93, TRPC4 inh -5 | HEK293 MPD ctr-2 -217.0% | HEK293 MPD ctr 2-2 inactive | TRPC4/MOR mod -46.0% | TRPC4 ctr inh 2 81.0% | TRPC6 block conf 68.5% | TRPC6 act confirm inactive
COc1ccc(CCNCc2ccc(OCc3ccc(Cl)nc3)c(OC)c2)cc1OC	TRPC6 inh -6.05 | HEK293 MPD ctr-2 inactive | HEK293 MPD ctr 2-2 inactive | TRPC4/MOR mod inactive | TRPC4 ctr inh 2 72.5% | TRPC6 block conf 44.5% | TRPC6 act confirm inactive
CCOc1cc(N2CCOCC2)c(OCC)cc1NC(=O)c1ccccc1C	none
O=C(Nc1cccc2ccccc12)/C(=C/c1ccc([N+](=O)[O-])cc1)NC(=O)c1ccccc1	TRPC6 inh -6 | HEK293 MPD ctr-2 inactive | HEK293 MPD ctr 2-2 inactive | TRPC4/MOR mod inactive | TRPC4 ctr inh 2 71% | TRPC6 block conf 58% | TRPC6 act confirm inactive
CCN(CC)c1ccc(Nc2nc(N3CCOCC3)c3ccccc3n2)cc1	TRPC6 inh -5.2 | HEK293 MPD ctr-2 -143% | HEK293 MPD ctr 2-2 inactive | TRPC4/MOR mod -32% | TRPC4 ctr inh 2 56% | TRPC6 block conf inactive | TRPC6 act confirm inactive
CCOC(=O)CSc1nc2sc3c(c2c(=O)n1C1CCCCC1)CCN(C)C3	TRPC6 inh -5.6 | HEK293 MPD ctr-2 inactive | HEK293 MPD ctr 2-2 inactive | TRPC4/MOR mod 8.0% | TRPC4 ctr inh 2 46% | TRPC6 block conf inactive | TRPC6 act confirm inactive
Nc1nc(N2CCN(c3ccccn3)CC2)nc2ccccc12	TRPC6 inh -6.9 | TRPC4 spec 2 49% | TRPC4 spec -19% | HEK293 MPD ctr 2-1 inactive | HEK293 MPD ctr-1 -232% | TRPC6 block conf 62% | TRPC6 act confirm inactive
OC(C#CCCN1CCCCC1)(c1ccccc1)C1CCCCC1 (configuration not stated)	TRPC6 inh -7.5 | TRPC4 spec 2 inactive | TRPC4 spec 23% | HEK293 MPD ctr 2-1 inactive | HEK293 MPD ctr-1 15% | TRPC6 block conf 75%
C[n+]1cccc2ccc3c(c21)OC(N)=C(C#N)C3c1ccccc1 (configuration not stated)	TRPC6 inh -9.2 | HEK293 MPD ctr-2 -284% | HEK293 MPD ctr 2-2 80% | TRPC4/MOR mod -48% | TRPC4 ctr inh 2 60% | TRPC6 block conf 74% | TRPC6 act confirm inactive
OC(c1cccs1)(c1cccs1)C1C[N+]2(CF)CCC1CC2 (configuration not stated)	TRPC6 inh -6.4 | HEK293 MPD ctr-2 inactive | HEK293 MPD ctr 2-2 inactive | TRPC4/MOR mod inactive | TRPC4 ctr inh 2 inactive | TRPC6 block conf 40% | TRPC6 act confirm inactive
CC1=Nc2ccc(C)c3nc(C)cc(c23)N1c1ccc(C)cc1	TRPC6 inh -13 | HEK293 MPD ctr-2 -157% | HEK293 MPD ctr 2-2 88% | TRPC4/MOR mod -33% | TRPC4 ctr inh 2 82% | TRPC6 block conf 87% | TRPC6 act confirm inactive
O=C(Nc1nc2ccccc2n1CCN1CCCCC1)c1ccco1	TRPC6 inh -7.9 | TRPC4 spec 2 48% | TRPC4 spec -18% | HEK293 MPD ctr 2-1 inactive | HEK293 MPD ctr-1 -264% | TRPC6 block conf inactive | TRPC6 act confirm inactive
